In ChEMBL document CHEMBL5058577, “EUbOPEN Chemogenomics Library 2 (Multiplex)” (2022):

Test system: U2OS
Assay: Multiplex assay against U2OS
Type: toxicity, cell-based
Details: human
Summary of the method: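 Imaging took place on a CQ1 microscope at 37°C and 5% CO2 once compound had been added to live cells stained at seeding with Hoechst33342, BioTracker Green Microtubule Cytoskeleton Dye, MitoTracker Red and Annexin V Alexa Fluor 680. CellPathfinder machine-learning gating classed cells as Hoechst high-intensity objects or normal cells, classed normal cells as having healthy, pyknosed or fragmented nuclei, and classed pyknosed cells as mitotic or apoptotic. Tubulin, mitochondrial-mass and membrane-permeability phenotypes are per cents of the healthy-nucleus cells.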

[1] = 12 h, 1 µM, compound concentration 1 uM, replicate 1
[2] = 12 h, 1 µM, compound concentration 1 uM, replicate 2
[3] = 12 h, 10 µM, compound concentration 10 uM, replicate 1
[4] = 12 h, 10 µM, compound concentration 10 uM, replicate 2
[5] = 24 h, 1 µM, compound concentration 1 uM, replicate 1
[6] = 24 h, 1 µM, compound concentration 1 uM, replicate 2
[7] = 24 h, 10 µM, compound concentration 10 uM, replicate 1
[8] = 24 h, 10 µM, compound concentration 10 uM, replicate 2
[9] = 48 h, 1 µM, compound concentration 1 uM, replicate 1
[10] = 48 h, 1 µM, compound concentration 1 uM, replicate 2
[11] = 48 h, 10 µM, compound concentration 10 uM, replicate 1
[12] = 48 h, 10 µM, compound concentration 10 uM, replicate 2

For `CC[C@H]1OC(=O)[C@H](C)[C@@H](O[C@H]2C[C@@](C)(OC)[C@@H](O)[C@H](C)O2)[C@H](C)[C@@H](O[C@@H]2O[C@H](C)C[C@H](N(C)C)[C@H]2O)[C@@]2(C)CC(C)=C(O2)[C@H](C)[C@@H](O)[C@]1(C)O`, the “Population Apoptotic (%)” value [1] was 50%, the “Population Fragmented Nuclei (%)” value [1] was 19% and the “Population Healthy Nuclei (%)” value [1] was 63%. For the same molecule, the “Population Hoechst High Intensity Objects (%)” value [1] was 3%, the “Population Membrane Permeable-Phenotype (%)” value [1] was 33% and the “Population Mitochondria Different-Phenotype (%)” value [1] was 23%. For the same molecule, the “Population Mitotic Cells (%)” value [1] was 50%, the “Population Normal (%)” value [1] was 96% and the “Population Pyknosed Nuclei (%)” value [1] was 17%. The “Population Tubulin-Different-Phenotype (%)” value [1] was 25%, the “Total Cell Count” value [1] was 226 and the “Population Apoptotic (%)” value [2] was 84%. For the same molecule, the “Population Fragmented Nuclei (%)” value [2] was 23%, the “Population Healthy Nuclei (%)” value [2] was 62% and the “Population Hoechst High Intensity Objects (%)” value [2] was 1%. For the same molecule, the “Population Membrane Permeable-Phenotype (%)” value [2] was 21%, the “Population Mitochondria Different-Phenotype (%)” value [2] was 14% and the “Population Mitotic Cells (%)” value [2] was 15%. The “Population Normal (%)” value [2] was 98%, the “Population Pyknosed Nuclei (%)” value [2] was 14% and the “Population Tubulin-Different-Phenotype (%)” value [2] was 14%. For the same molecule, the “Total Cell Count” value [2] was 91, the “Population Apoptotic (%)” value [3] was 65% and the “Population Fragmented Nuclei (%)” value [3] was 34%. For the same molecule, the “Population Healthy Nuclei (%)” value [3] was 40%, the “Population Hoechst High Intensity Objects (%)” value [3] was 7% and the “Population Membrane Permeable-Phenotype (%)” value [3] was 82%. For the same molecule, the “Population Mitochondria Different-Phenotype (%)” value [3] was 63%, the “Population Mitotic Cells (%)” value [3] was 34% and the “Population Normal (%)” value [3] was 92%. For the same molecule, the “Population Pyknosed Nuclei (%)” value [3] was 25%, the “Population Tubulin-Different-Phenotype (%)” value [3] was 89% and the “Total Cell Count” value [3] was 223. The “Population Apoptotic (%)” value [4] was 73%, the “Population Fragmented Nuclei (%)” value [4] was 21% and the “Population Healthy Nuclei (%)” value [4] was 47%. The “Population Hoechst High Intensity Objects (%)” value [4] was 4%, the “Population Membrane Permeable-Phenotype (%)” value [4] was 72% and the “Population Mitochondria Different-Phenotype (%)” value [4] was 81%. The “Population Mitotic Cells (%)” value [4] was 26%, the “Population Normal (%)” value [4] was 95% and the “Population Pyknosed Nuclei (%)” value [4] was 31%. For the same molecule, the “Population Tubulin-Different-Phenotype (%)” value [4] was 96%, the “Total Cell Count” value [4] was 128 and the “Population Apoptotic (%)” value [5] was 65%. The “Population Fragmented Nuclei (%)” value [5] was 20%, the “Population Healthy Nuclei (%)” value [5] was 63% and the “Population Hoechst High Intensity Objects (%)” value [5] was 4%. For the same molecule, the “Population Membrane Permeable-Phenotype (%)” value [5] was 20%, the “Population Mitochondria Different-Phenotype (%)” value [5] was 15% and the “Population Mitotic Cells (%)” value [5] was 35%. The “Population Normal (%)” value [5] was 95%, the “Population Pyknosed Nuclei (%)” value [5] was 16% and the “Population Tubulin-Different-Phenotype (%)” value [5] was 17%. For the same molecule, the “Total Cell Count” value [5] was 256, the “Population Apoptotic (%)” value [6] was 72% and the “Population Fragmented Nuclei (%)” value [6] was 19%. For the same molecule, the “Population Healthy Nuclei (%)” value [6] was 64%, the “Population Hoechst High Intensity Objects (%)” value [6] was 5% and the “Population Membrane Permeable-Phenotype (%)” value [6] was 14%. The “Population Mitochondria Different-Phenotype (%)” value [6] was 14%, the “Population Mitotic Cells (%)” value [6] was 27% and the “Population Normal (%)” value [6] was 94%. For the same molecule, the “Population Tubulin-Different-Phenotype (%)” value [6] was 10%, the “Total Cell Count” value [6] was 115 and the “Population Apoptotic (%)” value [7] was 67%. The “Population Fragmented Nuclei (%)” value [7] was 33%, the “Population Healthy Nuclei (%)” value [7] was 36% and the “Population Hoechst High Intensity Objects (%)” value [7] was 5%. The “Population Membrane Permeable-Phenotype (%)” value [7] was 56%, the “Population Mitochondria Different-Phenotype (%)” value [7] was 65% and the “Population Mitotic Cells (%)” value [7] was 32%. The “Population Normal (%)” value [7] was 94%, the “Population Pyknosed Nuclei (%)” value [7] was 29% and the “Population Tubulin-Different-Phenotype (%)” value [7] was 76%. The “Total Cell Count” value [7] was 210, the “Population Apoptotic (%)” value [8] was 82% and the “Population Fragmented Nuclei (%)” value [8] was 24%. For the same molecule, the “Population Healthy Nuclei (%)” value [8] was 45%, the “Population Hoechst High Intensity Objects (%)” value [8] was 4% and the “Population Membrane Permeable-Phenotype (%)” value [8] was 75%. The “Population Mitochondria Different-Phenotype (%)” value [8] was 86%, the “Population Mitotic Cells (%)” value [8] was 17% and the “Population Normal (%)” value [8] was 95%. For the same molecule, the “Population Pyknosed Nuclei (%)” value [8] was 30%, the “Population Tubulin-Different-Phenotype (%)” value [8] was 88% and the “Total Cell Count” value [8] was 121. For the same molecule, the “Population Apoptotic (%)” value [9] was 67%, the “Population Fragmented Nuclei (%)” value [9] was 19% and the “Population Healthy Nuclei (%)” value [9] was 54%. For the same molecule, the “Population Hoechst High Intensity Objects (%)” value [9] was 9%, the “Population Membrane Permeable-Phenotype (%)” value [9] was 13% and the “Population Mitochondria Different-Phenotype (%)” value [9] was 8%. For the same molecule, the “Population Mitotic Cells (%)” value [9] was 32%, the “Population Normal (%)” value [9] was 91% and the “Population Pyknosed Nuclei (%)” value [9] was 26%. The “Population Tubulin-Different-Phenotype (%)” value [9] was 11%, the “Total Cell Count” value [9] was 300 and the “Population Apoptotic (%)” value [10] was 78%. The “Population Fragmented Nuclei (%)” value [10] was 32%, the “Population Healthy Nuclei (%)” value [10] was 58% and the “Population Hoechst High Intensity Objects (%)” value [10] was 2%. The “Population Membrane Permeable-Phenotype (%)” value [10] was 12%, the “Population Mitochondria Different-Phenotype (%)” value [10] was 12% and the “Population Mitotic Cells (%)” value [10] was 21%. For the same molecule, the “Population Normal (%)” value [10] was 97%, the “Population Pyknosed Nuclei (%)” value [10] was 9% and the “Population Tubulin-Different-Phenotype (%)” value [10] was 7%. The “Total Cell Count” value [10] was 147, the “Population Apoptotic (%)” value [11] was 85% and the “Population Fragmented Nuclei (%)” value [11] was 37%. The “Population Healthy Nuclei (%)” value [11] was 31%, the “Population Hoechst High Intensity Objects (%)” value [11] was 7% and the “Population Membrane Permeable-Phenotype (%)” value [11] was 58%. For the same molecule, the “Population Mitochondria Different-Phenotype (%)” value [11] was 55%, the “Population Mitotic Cells (%)” value [11] was 14% and the “Population Normal (%)” value [11] was 92%. The “Population Pyknosed Nuclei (%)” value [11] was 31%, the “Population Tubulin-Different-Phenotype (%)” value [11] was 63% and the “Total Cell Count” value [11] was 236. The “Population Apoptotic (%)” value [12] was 83%, the “Population Fragmented Nuclei (%)” value [12] was 20% and the “Population Healthy Nuclei (%)” value [12] was 42%. For the same molecule, the “Population Hoechst High Intensity Objects (%)” value [12] was 9%, the “Population Membrane Permeable-Phenotype (%)” value [12] was 62% and the “Population Mitochondria Different-Phenotype (%)” value [12] was 81%. For the same molecule, the “Population Mitotic Cells (%)” value [12] was 16%, the “Population Normal (%)” value [12] was 90% and the “Population Pyknosed Nuclei (%)” value [12] was 36%. The “Population Tubulin-Different-Phenotype (%)” value [12] was 88% and the “Total Cell Count” value [12] was 112.
